Data set [1] in a line: Initial rates of formation of metabolic intermediate Cytochrome P-450 at compound concentration of 30 uM. It is filed as ADME. The method, boiled down: (§1)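 Rabbit liver microsomes at 2 mg protein/mL with 0.1 mM EDTA, 37 °C, substrate 30 μM. Complex formation started with 0.4 mM NADPH and followed by dual-wavelength absorbance, 457 vs 500 nm. Initial rate is the initial slope, ΔA×10^4 per nmol P-450 per min. Extent is the plateau absorbance. Lag is the time from NADPH addition to first 457-nm chromophore. Triplicate or single runs.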

The nature of data set [2]: Extent rates of formation of metabolic intermediate Cytochrome P-450 at compound concentration of 30 uM. The data set is classed as ADME. A digest of the protocol:
as §1

Data set [3] is described as follows: Initial rates of formation of metabolic intermediate Cytochrome P-450 at compound concentration of 15-180 uM. It is filed as ADME. A digest of the protocol: (§2)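 Rabbit liver microsomes at 2 mg protein/mL with 0.1 mM EDTA, 37 °C, NADPH-dependent. Substrate tested at several concentrations. ΔA457–500 nm followed against time. Rate is the initial slope per nmol P-450 per min; extent is the plateau absorbance. Runs disturbed by a transient 450-nm species were discarded.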

In data set [4] the target is Cytochrome P450 2C19 (Homo sapiens, UniProt P33261). In words: Apparent binding affinity of compound (15.0-45.0 uM) in Cytochrome P450 binding. The data set is classed as ADME, Oryctolagus cuniculus. Conditions: read-out: Ks.
Data set [5] in a line: Lag time between the addition of compound (30 uM) and the first appearance of chromophore. It is filed as ADME. The method, boiled down: as §1
Data set [6] is described as follows: Extent rates of formation of metabolic intermediate Cytochrome P-450 at compound concentration of 15-180 uM. It is filed as ADME. A digest of the protocol:
as §2

Chain of Cytochrome P450 2C19 (P33261 whole entry): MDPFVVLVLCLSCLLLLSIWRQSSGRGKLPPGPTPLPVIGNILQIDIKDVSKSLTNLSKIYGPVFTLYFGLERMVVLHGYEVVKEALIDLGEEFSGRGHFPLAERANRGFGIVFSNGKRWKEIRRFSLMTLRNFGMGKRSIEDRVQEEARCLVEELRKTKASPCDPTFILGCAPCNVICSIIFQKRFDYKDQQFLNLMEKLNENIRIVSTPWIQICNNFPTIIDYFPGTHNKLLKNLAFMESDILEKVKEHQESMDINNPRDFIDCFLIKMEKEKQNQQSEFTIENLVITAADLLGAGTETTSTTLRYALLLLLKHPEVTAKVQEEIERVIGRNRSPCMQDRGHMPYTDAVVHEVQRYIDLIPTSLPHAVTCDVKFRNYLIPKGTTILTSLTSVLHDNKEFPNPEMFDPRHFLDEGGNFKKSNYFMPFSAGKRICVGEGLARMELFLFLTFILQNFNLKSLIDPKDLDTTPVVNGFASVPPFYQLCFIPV

`COc1cc(C[C@H](C)NO)c(OC)cc1C`: the Rate is on record as 211 in data set [1], 161 in data set [2], 66 in data set [3] and 34 in data set [6]. For the same compound, the Kd in data set [4] is 68 µM. The Lag time in data set [5] is 0 s.

These data come from ChEMBL document CHEMBL1121797, “Studies on chiral interactions of 1-(2,5-dimethoxy-4-methylphenyl)-2-aminopropane and the corresponding N-hydroxy metabolites with cytochrome P-450” (J Med Chem, 1981).
